Source: PubChem (several laboratories)
Rows were chosen to be rich in hits. Some 2.3% of all compounds tested hit in one or more screens of this group.
TROY NFkB inh: inhibitors of TROY-dependent NF-kB signaling. inhibition, % at 10 µM. Q293 LMP1-TROYcd NF-kB luciferase reporter, 4 h. actives 0.98% (n = 360,000);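 active means compounds whose plate-normalised and pattern-corrected inhibition of the luciferase reporter signal at the single screening dose is 50% or more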
LGR2 antag: blocks bursicon-induced cAMP signaling via Drosophila LGR2; HEK293 LGR2, CRE-luciferase, bursicon-stimulated, 4 h; inhibition, % at 9.99 µM; actives 0.35% (n = 380,000);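 active means drop in luminescence signal, shown as inhibition above about 50% in the replicate tests, limit read from the data, passing the limit was not always enough; inconclusive means probably only some replicates passing the limit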;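 further: agonist challenge used bursicon conditioned medium at about half maximal strength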
TWEAK Fn14 block: blocks TWEAK-Fn14 interaction in a reporter cell assay | TWEAK-stimulated Fn14 reporter cells, luciferase luminescence, 8 h | inhibition, % at 10 µM | actives 2% (n = 360,000) | AID 1159606; in the data active means inhibition above about 50%
EWS-Fli block: EWS/Fli transcriptional activity inhibition | A673 NR0B1-luciferase reporter, viability-normalised | inhibition, % at 12.6 µM | actives 0.67% (n = 350,000) | AID 651661;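 active means mean inhibition of at least 50% after viability correction, with every replicate also passing that limit; inconclusive means mean reaches 50% but only one of two replicates passes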;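 further: firefly luciferase signal divided by Alamar Blue viability fluorescence both relative to DMSO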
Xi reactivation: X-chromosome reactivation activator; XiGFP mouse fibroblasts, % GFP-positive cells imaging, 3 d; cells co-treated with 5-aza-dC sensitizer; scaled so ellipticine positive control = 100%; activation, % at 7.58 µM; actives 0.055% (n = 360,000); AID 743238;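 active means mean normalized replicate activation at least 10% and every replicate at or above 10%; inconclusive means only one of the two criteria met; inactive means mean below 10% and not all replicates reach 10%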;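 further: 0% = median of on-plate neutral control wells and 100% = ellipticine 6 µM median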
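System: XiGFP fibroblasts, SV40-immortalized. Medium: DMEM plus 5-aza-dC sensitizer. Doses: single point. Timing: 3 d treatment, 15 min room-temperature fixation. Control set: ellipticine 6 µM.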
FN deposition inh: fibronectin deposition inhibition | AH1F fibroblasts, Alexa488-fibronectin deposition fluorescence, overnight | inhibition, % at 12.6 µM | actives 0.086% (n = 350,000) | AID 743247;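 active means mean inhibition across replicates of 30% or more, regardless of how many single replicates reach that level; inconclusive means mean under 30% yet at least half of replicates reach 30%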;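 further: positive control wells lacked labelled fibronectin entirely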
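Test system: AH1F fibroblast monolayer depositing Alexa488-labelled fibronectin into matrix. Input: 10000 cells per well. Technique: fluorescence, ex 485 nm, em 525 nm. Buffer or medium: DMEM plus 2% serum, read in PBS. Timing: 1 h cell adhesion before compound, then overnight fibronectin incubation. Compound: single dose, pinned. Read-out basis: inhibition from reduced deposited-fibronectin fluorescence.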
Numbers without * were called inactive; ? = inconclusive; nt = no result given.

SMILES	TROY NFkB inh	LGR2 antag	TWEAK Fn14 block	EWS-Fli block	Xi reactivation	FN deposition inh
CNc1ccccc1C(C)(C)c1cc(-c2cccc(Br)c2)no1	20	3	31	22	0	nt
CC(C)c1ccc(S(=O)(=O)c2cc3cc(Br)ccc3oc2=O)cc1	-7	-2	54*	nt	0	10
CC(=O)N(C)C[C@@H]1Oc2cc(-c3ccc(C#N)cc3)ccc2S(=O)(=O)N([C@H](C)CO)C[C@H]1C	nt	-9	nt	-8	-1	7
COc1ccc(CCNC(=O)c2cc3c(=O)n4ccccc4nc3n(CCN3CCOCC3)c2=N)cc1	48	7	63*	11	0	-3
Cc1ccc(S(=O)(=O)N(C)C[C@H]2Oc3c(cccc3N(C)C)C(=O)N([C@H](C)CO)C[C@@H]2C)cc1	nt	-11	nt	8	0	-4
Fc1ccc(NC(=S)N2CCCN(c3ccc(C(F)(F)F)cn3)CC2)c(F)c1	27	23	32	2	0	-10
Cc1ccc(S(=O)(=O)Nc2ccc3c(c2)CC(=O)N([C@@H](C)CO)C[C@H](C)[C@H](CN(C)Cc2ccc(Cl)c(Cl)c2)O3)cc1	nt	30	nt	69*	-1	-13
CC(=O)O[C@@H]1[C@H]2[C@@H](C[C@@H](C)[C@@H]3C=CC(=O)[C@@]13C)OC(=O)[C@@H]2C	-8	5	9	-6	0	-1
CCOC(=O)c1sc(NC(=O)c2ccc(Cl)s2)cc1C	-36	-66	-57	-40	0	-11
O=C(N/N=C\c1cn(-c2ccccc2)nc1-c1ccccc1)c1ccc(Br)o1	25	nt	55*	nt	nt	nt
Cc1nn(CCc2nn[nH]n2)c2nc(-c3ccc(C4CCCCC4)cc3)cc(C(F)(F)F)c12	56*	14	26	2	0	-5
CCC(C)c1ccc2oc(-c3ccc(NC(=O)Cn4cnc5c(=O)n(C)c(=O)n(C)c54)cc3)nc2c1 (stereo unspecified)	64*	nt	34	nt	nt	nt
CC(C)NC(=O)Nc1ccc2c(c1)C(=O)N([C@H](C)CO)C[C@@H](C)[C@@H](CN(C)S(=O)(=O)c1cccs1)OCCCC[C@H](C)O2	nt	-1	nt	-4	0	-6
Cc1noc(NS(=O)(=O)c2ccc(N/C=C\C(=O)c3ccncc3)cc2)c1C	-10	nt	13	nt	nt	-12
Cc1ccc(/C=N/Nc2ccc(C(=O)O)cc2)o1	-33	6	18	-55	0	-5
O=C(CN1C(=O)CSc2ccc(S(=O)(=O)N3CCOCC3)cc21)NCCc1ccccc1	-1	4	97*	-6	0	-3
C[C@@H]1CN([C@@H](C)CO)C(=O)CCCn2nncc2CO[C@@H]1CN(C)C	nt	-16	nt	-1	0	3
O=C(c1cccs1)N1CCN(c2ncc(C(F)(F)F)cc2Cl)CC1	-23	-1	-27	-9	0	-9
O=C1CSC(=S)N1c1cccc(O)c1	31	16	76*	0	0	1
CCOC(=O)c1cccc(NC(=O)c2cc3ccccc3o2)c1	-28	-15	-34	84*	0	1
COc1ccc2c(c1)/C(=C\c1cccc(/C=C3/C(=O)Nc4ccc(OC)cc43)n1)C(=O)N2	31	74*	100*	67*	5	-3
CC(C)n1c(NCc2nc3ccccc3n2C)nc2ccccc21	-1	nt	3	nt	nt	-7
COc1cc(/C=C/C(=O)c2ccc3c(c2)OCCO3)cc(Br)c1OCC(=O)N(C)C	33	60*	83*	61*	?	-9
O=C(C[C@@H]1CC[C@H]2[C@@H](COC[C@H](O)CN2Cc2cc(F)ccc2F)O1)N[C@@H]1CCN(Cc2ccccc2)C1	nt	13	nt	5	0	0
COc1cc(/C=N/NC(=O)c2nnn(-c3nonc3N)c2C(C)C)ccc1OCc1ccccc1	37	-3	62*	-25	0	-6
SMILES	TROY NFkB inh	LGR2 antag	TWEAK Fn14 block	EWS-Fli block	Xi reactivation	FN deposition inh
C[C@H]1CN([C@@H](C)CO)S(=O)(=O)c2ccc(C#CC3CC3)cc2O[C@H]1CN(C)Cc1ccc(F)cc1	nt	3	nt	-10	-1	-4
CCC(Sc1nc(C)cc(C)n1)C(=O)Nc1ccc(Cl)cn1 (stereo unspecified)	nt	nt	59*	nt	nt	nt
COc1ccc2c3c(n(C)c2c1)[C@@H](CO)N(C)CC31CCN(S(=O)(=O)c2cccs2)CC1	nt	8	nt	-2	0	nt
OC(CNCC(c1ccc(Cl)cc1Cl)c1c[nH]c2ccccc12)c1ccccc1 (stereo unspecified)	79*	102*	74*	48	0	nt
S=C(NN=C1C2CC3CC(C2)CC1C3)Nc1ccccc1	75*	nt	94*	nt	nt	-5
CC(=O)Nc1ccc2nc(NC(=O)COc3ccccc3C)sc2c1	20	-26	-4	-12	0	-10
CCSc1ncc(/C=N/Nc2ccc([N+](=O)[O-])cc2)n1C	-65	nt	-46	nt	nt	nt
COc1ccc(S(=O)(=O)N(C)C[C@H]2OCCCC[C@@H](C)Oc3ccc(NC(=O)Nc4ccc(C(F)(F)F)cc4)cc3C(=O)N([C@@H](C)CO)C[C@@H]2C)cc1	nt	8	nt	63*	-1	nt
O=c1cc(-c2ccccc2Cl)oc2c(NS(=O)(=O)c3cc(Cl)cc(Cl)c3O)ccc(O)c12	68*	nt	65*	nt	nt	nt
CC(Nc1cccc2ccccc12)C(=O)N/N=C/c1ccccn1 (stereo unspecified)	-5	nt	55*	nt	nt	nt
Cc1cc(N2CCN(S(=O)(=O)c3ccc(Cl)cc3)CC2)c2ccccc2n1	53*	nt	31	nt	nt	nt
O=C(C[C@H]1CC[C@@H]2[C@H](COC[C@H](O)CN2Cc2cccc(-c3ccncc3)c2)O1)N1CCCCC1	nt	-1	nt	4	0	-4
COc1ccc(/C=C/C(O)=C2/C(=O)N(C)C3(C)CC2c2ccccc2O3)cc1 (stereo unspecified)	-14	nt	28	nt	nt	6
COc1ccc(N2CCN(C(=O)c3ccc4c(=O)n(CCc5ccc(OC)c(OC)c5)c(=O)[nH]c4c3)CC2)cc1	13	3	59*	10	0	12
O=c1[nH]c(CN2CCN(c3ccccc3Cl)CC2)nc2ccsc12	21	nt	5	nt	nt	-1
O=C(Nc1ccccc1SC(=O)c1ccccc1)c1ccccc1	-24	-91	-18	-29	0	-6
CC1=NN(c2cccc(C(=O)O)c2)C(=O)/C1=C\C=C/c1ccccc1	54*	?	91*	46	2	nt
Cc1cccc(-c2cc3c(N=O)c4ccccc4c-3n[nH]2)c1	38	-10	53*	-4	0	-8
C=C(C(=O)c1ccccc1)C(CC(=O)c1ccccc1)c1ccccc1 (stereo unspecified)	11	?	71*	nt	0	19
COc1ccc(C(C)NCCC(c2ccc(OC(C)C)cc2)c2ccccc2OC)cc1 (stereo unspecified)	-15	99*	-2	?	0	4
